Screening data (PubChem)
The full list was thinned out, with hits kept by preference.
HSF-1 act: increases HSF-1 driven luciferase reporter signal | NIH3T3-HGL HSF-1 luciferase reporter, MG132, 8 h; 100% = twice DMSO control signal | activation, % at 9 µM | 300,000 compounds, 1.7% hits | AID 504408;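 active = mean replicate activation of at least 50% with a set share of replicates each reaching 50%; inconclusive = only one of those two conditions met; inactive = mean below 50% and too few replicates reaching it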
L major viab: Leishmania major promastigote growth inhibition; Leishmania major promastigotes, resazurin fluorescence viability; inhibition, % at 10 µM; 200,000 compounds, 9% hits; in the data active = inhibition above about 50%;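 note: promastigotes grown with compound for 44 hours at 28 °C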
Hsp70 activator: transcriptional activators of Hsp70. HeLa Hsp70 promoter luciferase reporter, luminescence; scaled: vehicle 0, proteasome-inhibitor control 100%. activation, % at 10 µM. 200,000 compounds, 0.04% hits. AID 1203;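 active = activation above the mean across all tested compounds plus 3 SD, cutoff set per campaign, cut at about 5.5% in these data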
T cruzi repl: T. cruzi replication inhibition; AID 1885; inhibition, % (test concentration not listed); 300,000 compounds, 1.4% hits; T. cruzi beta-gal in NIH3T3, luminescence, 90 h;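 active = mean inhibition across valid replicates above about 55%, limit read from the data; inconclusive = mean below that limit but half or more replicates reach it; inactive = mean below it, under half of replicates reach it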;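 note: signal also drops with host cell toxicity which is not excluded here; higher percent means less beta-gal luminescence so fewer parasites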
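Incubation – ≥90 h infection period, 3 h prior cell attachment · System – NIH/3T3 fibroblasts plus reporter T. cruzi · Doses – compound pinned at 50 nL/well, DMSO · Read-out basis – percent inhibition of parasite-derived β-gal signal · Signal – luminescent β-galactosidase signal after 60 min lysis · Also added – 5000 T. cruzi trypomastigotes/well · Medium – Low-serum DMEM with 2% FBS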
HSF1 inhib: HSF1 inhibition | NIH3T3-HGL HSE-luciferase, MG132-induced, luminescence 8 h; active compounds read low | activity change, negative = inhibition, % at 7.5 µM (by protocol) | 300,000 compounds, 0.77% hits | AID 2098;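 active = more than half of replicate wells show activity change below -50%, luminescence cut by over half; inconclusive = some wells, but at most half, below -50%; inactive = no replicate well below -50%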;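 note: luciferase reports HSF-1 transcriptional activity via heat shock element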
Of the large screens only hits and unclear results are named; the others gave an inactive call.

CC[n+]1c(/C=C/N(C)c2ccccc2)oc2ccc(F)cc21	L major viab 83.6
COc1ccc(C[C@H]2CN3C(=NC[C@H]3C)N2CCNC(=O)c2ccc(C)c(Br)c2)cc1	L major viab 53
CC(C)(C)c1ccc(OCCCNC2CCCC2)cc1	L major viab 99
COc1cc(C=O)ccc1OCCOCCOc1cc(C)ccc1Cl	L major viab 73
CSc1cccc(NC(=S)N(CCCN2CCCC(C)C2)Cc2cccs2)c1 (centres undefined)	L major viab 98.7
CCOc1ccc(NC(=O)C(C)NS(=O)(=O)c2ccc(NC(C)=O)cc2)cc1 (centres undefined)	HSF1 inhib -67
CCOC(=O)c1cncc(C(=O)O)c1	none
Cc1ccc2nc(SCC(=O)c3cc(C)n(C)c3C)[nH]c2c1	none
COc1ccc(N2C(=O)c3ccccc3NC2c2cccnc2)cc1 (centres undefined)	L major viab 59
S=C(Nc1ccccc1)Nc1ccc(Br)cc1	none (no result: L major viab, Hsp70 activator)
COc1ccc(/C=C/C(=O)c2ccncc2)c2ccccc12	L major viab 97.5
O=C(O)CSCC(=O)N1CCN(c2nc3cc(Cl)ccc3s2)CC1	none (no result: L major viab, Hsp70 activator)
O=C(COc1cc(Cl)c(Cl)cc1Cl)Nc1cccc(O)c1	HSF-1 act 87 (no result: L major viab, Hsp70 activator)
O=C(N/N=C/c1cccc(OC(=O)c2ccco2)c1)c1ccc(F)cc1	none
CCc1ccc(CNC(=O)C2Cc3cc(S(=O)(=O)N4CCCC4)ccc3N2C(C)=O)cc1 (centres undefined)	none (no result: L major viab, Hsp70 activator)
COc1cccc(C(=O)Nc2ccc(-c3nc4ccccc4o3)c(O)c2)c1	none
O=C(c1ccc([N+](=O)[O-])cc1)N1CCSC1c1ccc(Br)cc1 (centres undefined)	none
CN(Cc1ccccc1)c1ccc(S(=O)(=O)N2CCOCC2)cn1	none
Cc1ccc(C)c(NC(=O)CN(C)C(=O)c2sccc2C)c1	none (no result: L major viab, Hsp70 activator)
S=C(Nc1ccccc1)Nc1nccs1	none (no result: L major viab, Hsp70 activator)
FC(F)(F)c1ccc(N2CCN(c3ncnc4c3nnn4Cc3ccccc3Cl)CC2)cc1	none
CN1CCSc2ccc(C(=O)Nc3cccc(F)c3)cc21	HSF-1 act 160 (no result: L major viab, Hsp70 activator)
O=C(Nc1cc(Cl)ccc1-n1cncn1)C1CC1	none (no result: L major viab, Hsp70 activator)
O=C(Nc1ccccc1)c1ccc(N2CCN(c3ccccc3)CC2)c(S(=O)(=O)N2CCOCC2)c1	L major viab 89, T cruzi repl 56
CCN(CC)c1ccc(N=Cc2ccc(N(CC)CC)cc2O)cc1	L major viab 100, T cruzi repl 74
COc1ccc(O)c(/C=N/NC(=O)c2ccc(CSc3nc(C)cc(C)n3)cc2)c1	L major viab 98.6
COc1ccc(CCNc2oc(COc3ccc(Br)cc3)nc2C#N)cc1OC	HSF-1 act 56
CCC(Oc1cc(Cl)ccc1Cl)C(=O)NN1C(=O)C2C3CCC(C3=C(C)C)C2C1=O (centres undefined)	L major viab 98
Cc1ccc(S(=O)(=O)N2c3ccccc3-c3c(ssc3=S)C2(C)C)cc1	L major viab 99, T cruzi repl 55
CCOC(=O)c1c(NC(=O)Cn2cc([N+](=O)[O-])cn2)sc2c1CCC2	none
CC(C)N1C(=O)/C(=C\c2nc3ccccc3c(=O)[nH]2)c2ccccc21	L major viab 100 (no result: HSF-1 act, T cruzi repl, HSF1 inhib)
O=C(NCCN1CCNC1=O)C1CCC(=O)N(Cc2cccc(C(F)(F)F)c2)C1 (centres undefined)	none (no result: L major viab, Hsp70 activator)
CC1CCCCC1NC(=O)/C(C#N)=C/c1ccccc1F (centres undefined)	L major viab 100
CCCCn1c(NC(=S)Nc2ccccc2)nc2ccccc21	L major viab 80
CC(C)CN(CCOc1cccc(N2C(=O)C3=C(CCCC3)C2=O)c1)CC(C)C	L major viab 63
CCOc1ccc(N(CC(=O)NCC2CCCO2)C(=O)CCC(=O)Nc2ccccn2)cc1 (centres undefined)	none
CC(=O)NC1C(=O)N=C(SC(C)C(=O)Nc2cccc(Cl)c2)NC1=O (centres undefined)	L major viab 63
Cc1cc2occ(CC(=O)NCc3cccs3)c2cc1C(C)C	HSF-1 act 62
C=CCOC(=O)C1=C(C)Nc2nc3ccccc3n2C1c1ccncc1 (centres undefined)	HSF-1 act 62.0
CCN(CC)S(=O)(=O)c1cccc(NC(=O)c2ccc(Sc3nncn3C)c([N+](=O)[O-])c2)c1	none
COc1cc(CNCc2cccnc2)ccc1OCC(=O)NC(C)(C)C	L major viab 92.4
COc1ccc(NC(=O)NCCN2CCN(c3cccc(Cl)c3)CC2)cc1	L major viab 85
O=C(CN1C(=O)COc2ccccc21)NCCN1CCC(Cc2ccccc2)CC1	L major viab 67
CCOCCCNC(=O)/C(C#N)=C/c1ccc(C(=O)OC)cc1	L major viab 58
CCCCCCc1ccc(-c2ncc(N)cn2)cc1	HSF-1 act 51
COc1ccc(-c2cc(-c3ccccc3)nc(NN)n2)cc1OC	none (no result: L major viab, Hsp70 activator)
Cc1ccc(C(=O)NCC(=O)OCC(=O)N(CC(C)C)c2c(N)n(Cc3ccccc3)c(=O)[nH]c2=O)cc1	none (no result: L major viab, Hsp70 activator)
COc1ccc(/C=C2\CCCc3c2nc2ccccc2c3C(=O)OCC(=O)c2c(N)n(C)c(=O)n(C)c2=O)cc1	T cruzi repl 68
CCCCc1ccc(NC(=S)N2CCC(O)CC2)cc1	none
O=C(Nc1nc(-c2ccc3ccccc3c2)cs1)C1CCN(S(=O)(=O)c2cccs2)CC1	L major viab 90.6
OCCC1CN(C2CCSCC2)CCN1C1CCCC1 (centres undefined)	none
OC(CNCc1ccccc1)Cn1ccc2ccccc21 (centres undefined)	L major viab 96
O=C(CN1CCOc2ccccc21)NC1CCN(Cc2ccccc2)CC1	L major viab 78
Cc1nn(-c2ccccc2)c(C)c1-c1ccccc1O	none (no result: L major viab, Hsp70 activator)
CCN(CC)CCSc1nc2ccccc2c(=S)n1-c1ccccc1	L major viab 82, T cruzi repl 64
Cc1cccc2c(C(=O)N3CCN(c4ccccn4)CC3)cc(-c3cccc(Br)c3)nc12	HSF1 inhib -79 (no result: L major viab, Hsp70 activator)
CCOC(=O)C1CCN(C(=O)CCS(=O)(=O)c2ccc3c(c2)CC(C)N3C(=O)CC)CC1 (centres undefined)	HSF1 inhib -62
CCOC(=O)Cn1nnnc1C(CC)N(Cc1cc2ccc(C)cc2[nH]c1=O)C1CCCC1 (centres undefined)	HSF-1 act 69
Nc1nnc(SCc2c(F)cccc2Cl)s1	HSF-1 act 77.3 (no result: L major viab, Hsp70 activator)
Cc1cccc(OCC(=O)Nc2ccc(N3CCN(S(C)(=O)=O)CC3)cc2)c1C	HSF-1 act 57
CCOC(=O)COc1ccc(Br)cc1/C=C/c1[nH]c(=O)[nH]c(=O)c1[N+](=O)[O-]	HSF-1 act 85.0
C=CCN(C(=O)c1csnn1)C(C(=O)NCc1ccc(F)cc1)c1ccccc1 (centres undefined)	none (no result: L major viab, Hsp70 activator)
CN1CCC(N(C)C(=S)Nc2ccc(F)cc2)CC1	none
Cc1cc(F)ccc1S(=O)(=O)N1CCCOC1CNC(=O)C(=O)NCCCN1CCOCC1 (centres undefined)	none (no result: L major viab, Hsp70 activator)
CC(=O)CCS(=O)(=O)c1ccc(Oc2ccc(S(=O)(=O)CCC(C)=O)cc2)cc1	L major viab 54
O=C(Nc1cccc(NC(=O)c2ccco2)c1)c1ccc2c(c1)OCO2	L major viab 81
Cc1ccc(Cl)c(OCC(=O)Nc2ccc3c(c2)OCCO3)c1	none
Cc1cc(N2CCC(C)CC2)n2ncc(-c3ccccc3)c2n1	HSF1 inhib -79
CN=c1sc2ccccc2n1CC(O)COc1ccccc1 (centres undefined)	none
